From ChEMBL document CHEMBL2086296, “Synthesis of novel quinoline-2-one based chalcones of potential anti-tumor activity” (Eur J Med Chem, 2012)

Key:
NCI-H522 [1] = assay: (§1) Cytotoxicity against human NCI-H522 cells after 24 hrs by SRB assay; format: functional; conditions: NCI-H522, 24 h
In short: (§2)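 NCI 60-line screen. Cells in RPMI 1640 with 5% FBS and 2 mM L-glutamine, seeded at 5,000–40,000 cells/well by doubling time, then incubated 24 h at 37 °C, 5% CO2 before dosing. Time-zero plates fixed with TCA at drug addition. DMSO stocks diluted in medium with gentamicin to five concentrations, […]. Protein read by SRB staining. GI50, TGI and LC50 derived relative to control and time-zero.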

COLO 205 = assay: Cytotoxicity against human COLO205 cells after 24 hrs by SRB assay; format: functional; conditions: COLO 205, 24 h; in short: as §2
HT-29 = assay: Cytotoxicity against human HT-29 cells after 24 hrs by SRB assay; format: functional; conditions: HT-29, 24 h; in short: as §2
KM12 [2] = assay: (§3) Cytotoxicity against human KM12 cells after 24 hrs by SRB assay; format: functional; conditions: KM12, 24 h; in short: as §2
HCC 2998 = assay: Cytotoxicity against human HCC2998 cells after 24 hrs by SRB assay; format: functional; conditions: HCC 2998, 24 h; in short: as §2
SNB-75 = assay: Cytotoxicity against human SNB75 cells after 24 hrs by SRB assay; format: functional; conditions: SNB-75, 24 h
In short: (§4)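 NCI 60-cell screen. Cells are grown in RPMI 1640 with 5% FBS and 2 mM L-glutamine and seeded at 5,000–40,000 cells/well according to doubling time. They are preincubated 24 h at 37 °C in 5% CO2, and Tz plates are TCA-fixed at drug addition. Drug stock is in DMSO, diluted in medium with gentamicin, and tested at five concentrations (100, 10, 1.0, 0.1, […]). Protein is read by SRB staining. GI50, TGI and LC50 are derived relative to time-zero and control wells.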

SK-MEL-5 [3] = assay: (§5) Cytotoxicity against human SK-MEL-5 cells after 24 hrs by SRB assay; format: functional; conditions: SK-MEL-5, 24 h; in short: as §2
M14 [4] = assay: (§6) Cytotoxicity against human M14 cells after 24 hrs by SRB assay; format: functional; conditions: M14, 24 h; in short: as §2
NCI/ADR-RES = assay: Cytotoxicity against human NCI/ADR-RES cells after 24 hrs by SRB assay; format: functional; in short: as §2
OVCAR-8 [5] = assay: (§7) Cytotoxicity against human OVCAR8 cells after 24 hrs by SRB assay; format: functional; conditions: OVCAR-8, 24 h; in short: as §2
OVCAR-5 = assay: Cytotoxicity against human OVCAR5 cells after 24 hrs by SRB assay; format: functional; conditions: OVCAR-5, 24 h; in short: as §2
SK-OV-3 [6] = assay: (§8) Cytotoxicity against human SKOV3 cells after 24 hrs by SRB assay; format: functional; conditions: SK-OV-3, 24 h; in short: as §2
TK-10 = assay: Cytotoxicity against human TK10 cells after 24 hrs by SRB assay; format: functional; conditions: TK-10, 24 h; in short: as §4
MDA-MB-231 [7] = assay: (§9) Cytotoxicity against human MDA-MB-231 cells after 24 hrs by SRB assay; format: functional; conditions: MDA-MB-231, 24 h; in short: as §2
BT-549 [8] = assay: (§10) Cytotoxicity against human BT549 cells after 24 hrs by SRB assay; format: functional; conditions: BT-549, 24 h; in short: as §2
T47D [9] = assay: (§11) Cytotoxicity against human T47D cells after 24 hrs by SRB assay; format: functional; in short: as §4
CCRF-CEM = assay: Cytotoxicity against human CCRF-CEM cells after 24 hrs by SRB assay; format: cell-based
In short: (§12)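 NCI 60-cell screen. Cells grown in RPMI 1640 with 5% FBS and 2 mM L-glutamine, seeded at 5,000–40,000 cells/well, preincubated 24 h at 37 °C in 5% CO2. Drug stock in DMSO, diluted in medium with gentamicin; five final concentrations, 100, 10, 1.0, 0.1 and […]. Time-zero plates were TCA-fixed. Protein read by SRB staining; GI50, TGI and LC50 taken relative to time-zero.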

HL-60 = assay: Cytotoxicity against human HL60 cells after 24 hrs by SRB assay; format: cell-based; conditions: hl-60, 24 h; in short: as §12
MOLT-4 = assay: Cytotoxicity against human MOLT4 cells after 24 hrs by SRB assay; format: cell-based; conditions: molt-4, 24 h; in short: as §12
NCI-H460 = assay: Cytotoxicity against human NCI-H460 cells after 24 hrs by SRB assay; format: cell-based; conditions: nci-h460, 24 h; in short: as §12
NCI-H522 [10] = assay: as §1; format: cell-based; conditions: nci-h522, 24 h; in short: as §12
KM12 [11] = assay: as §3; format: cell-based; conditions: km12, 24 h; in short: as §12
SW-620 = assay: Cytotoxicity against human SW620 cells after 24 hrs by SRB assay; format: cell-based; conditions: sw-620, 24 h
In short: (§13)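 NCI 60-cell-line screen: cells grown in RPMI 1640 with 5% FBS and 2 mM L-glutamine, seeded at 5,000–40,000 cells/well by doubling time, and preincubated 24 h at 37 °C in 5% CO2. Time-zero plates were TCA-fixed. DMSO stocks were diluted in medium with gentamicin to five concentrations (100, 10, 1.0, 0.1, […]). Protein was read by SRB, and GI50, TGI and LC50 were derived against time-zero.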

U-251 = assay: Cytotoxicity against human U251 cells after 24 hrs by SRB assay; format: cell-based; conditions: u-251, 24 h; in short: as §13
SNB-19 = assay: Cytotoxicity against human SNB19 cells after 24 hrs by SRB assay; format: cell-based; conditions: snb-19, 24 h; in short: as §13
LOX IMVI = assay: Cytotoxicity against human LOXIMVI cells after 24 hrs by SRB assay; format: cell-based; in short: as §12
RPMI-8226 = assay: Cytotoxicity against human RPMI8226 cells after 24 hrs by SRB assay; format: functional; conditions: RPMI-8226, 24 h; in short: as §2
SR = assay: Cytotoxicity against human SR cells after 24 hrs by SRB assay; format: functional; in short: as §4
SK-MEL-5 [12] = assay: as §5; format: cell-based; conditions: sk-mel-5, 24 h; in short: as §12
M14 [13] = assay: as §6; format: cell-based; conditions: m14, 24 h; in short: as §12
SK-MEL-28 = assay: Cytotoxicity against human SK-MEL-28 cells after 24 hrs by SRB assay; format: cell-based; conditions: sk-mel-28, 24 h; in short: as §12
OVCAR-8 [14] = assay: as §7; format: cell-based; conditions: ovcar-8, 24 h; in short: as §12
SK-OV-3 [15] = assay: as §8; format: cell-based; conditions: sk-ov-3, 24 h; in short: as §13
SN12C = assay: Cytotoxicity against human SN12C cells after 24 hrs by SRB assay; format: cell-based; in short: as §13
786-0 = assay: Cytotoxicity against human 786-0 cells after 24 hrs by SRB assay; format: cell-based; conditions: 786-0, 24 h; in short: as §12
MCF7 = assay: Cytotoxicity against human MCF7 cells after 24 hrs by SRB assay; format: cell-based; conditions: mcf7, 24 h; in short: as §12
MDA-MB-231 [16] = assay: as §9; format: cell-based; conditions: mda-mb-231, 24 h; in short: as §12
BT-549 [17] = assay: as §10; format: cell-based; conditions: bt-549, 24 h; in short: as §12
T47D [18] = assay: as §11; format: cell-based; in short: as §13

Q: With `O=C(/C=C/c1cc2ccccc2[nH]c1=O)c1ccc(Cl)cc1` as the molecule, how does the GI50 (NCI-H522 [1]) read?
A: 2.23 µM

Q: What about the TGI (NCI-H522 [1]) of the same molecule?
A: 6.58 µM

Q: What about the GI50 (COLO 205) of the same molecule?
A: 10.1 µM

Q: What about the TGI (COLO 205) of the same molecule?
A: 51.3 µM

Q: What about the GI50 (HT-29) of the same molecule?
A: 3.84 µM

Q: What about the TGI (HT-29) of the same molecule?
A: 22.5 µM

Q: What about the GI50 (KM12 [2]) of the same molecule?
A: 3.23 µM

Q: And the TGI (KM12 [2])?
A: 16.3 µM

Q: And the GI50 (HCC 2998)?
A: 6.55 µM

Q: What about the TGI (HCC 2998) of the same molecule?
A: 22.3 µM

Q: And the GI50 (SNB-75)?
A: 6.21 µM

Q: And the TGI (SNB-75)?
A: 48.8 µM

Q: And the GI50 (SK-MEL-5 [3])?
A: 18.9 µM

Q: What about the TGI (SK-MEL-5 [3]) of the same molecule?
A: > 100 µM

Q: And the GI50 (M14 [4])?
A: 7.54 µM

Q: And the TGI (M14 [4])?
A: 39.7 µM

Q: What about the GI50 (NCI/ADR-RES) of the same molecule?
A: 4 µM

Q: And the TGI (NCI/ADR-RES)?
A: 23.6 µM

Q: What about the GI50 (OVCAR-8 [5]) of the same molecule?
A: 4.93 µM

Q: What about the TGI (OVCAR-8 [5]) of the same molecule?
A: 21.2 µM

Q: And the GI50 (OVCAR-5)?
A: 12.7 µM

Q: And the TGI (OVCAR-5)?
A: 97 µM

Q: What about the TGI (SK-OV-3 [6]) of the same molecule?
A: > 100 µM

Q: And the GI50 (TK-10)?
A: 5.05 µM

Q: What about the TGI (TK-10) of the same molecule?
A: 20.8 µM

Q: What about the GI50 (MDA-MB-231 [7]) of the same molecule?
A: 6.16 µM

Q: What about the TGI (MDA-MB-231 [7]) of the same molecule?
A: 28.3 µM

Q: What about the GI50 (BT-549 [8]) of the same molecule?
A: 3.86 µM

Q: And the TGI (BT-549 [8])?
A: 17.1 µM

Q: And the GI50 (T47D [9])?
A: 7.31 µM

Q: What about the TGI (T47D [9]) of the same molecule?
A: > 100 µM

Q: What about the LC50 (CCRF-CEM) of the same molecule?
A: > 100 µM

Q: And the LC50 (HL-60)?
A: > 100 µM

Q: What about the LC50 (MOLT-4) of the same molecule?
A: > 100 µM

Q: And the LC50 (NCI-H460)?
A: > 100 µM

Q: And the LC50 (NCI-H522 [10])?
A: 47.2 µM

Q: And the LC50 (KM12 [11])?
A: 98.9 µM

Q: What about the LC50 (SW-620) of the same molecule?
A: 56.6 µM

Q: What about the LC50 (U-251) of the same molecule?
A: 39.7 µM

Q: And the LC50 (SNB-19)?
A: > 100 µM

Q: And the LC50 (LOX IMVI)?
A: > 100 µM

Q: And the GI50 (RPMI-8226)?
A: 2.23 µM

Q: And the TGI (RPMI-8226)?
A: 16.1 µM

Q: And the GI50 (SR)?
A: 1.71 µM

Q: What about the TGI (SR) of the same molecule?
A: 19.1 µM

Q: And the LC50 (SK-MEL-5 [12])?
A: > 100 µM

Q: What about the LC50 (M14 [13]) of the same molecule?
A: > 100 µM

Q: What about the LC50 (SK-MEL-28) of the same molecule?
A: > 100 µM

Q: What about the LC50 (OVCAR-8 [14]) of the same molecule?
A: 88.4 µM

Q: And the LC50 (SK-OV-3 [15])?
A: > 100 µM

Q: What about the LC50 (SN12C) of the same molecule?
A: > 100 µM

Q: What about the LC50 (786-0) of the same molecule?
A: > 100 µM

Q: What about the LC50 (MCF7) of the same molecule?
A: > 100 µM

Q: And the LC50 (MDA-MB-231 [16])?
A: > 100 µM

Q: And the LC50 (BT-549 [17])?
A: 97.6 µM

Q: What about the LC50 (T47D [18]) of the same molecule?
A: > 100 µM
